# Tests used:
# [1] = test system: Mus musculus; assay: Effective dose required to evoke catalepsy in mouse when administered perorally; assay type: functional
# Summary of the method: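 CFW mice (21–23 g), groups of three, oral dosing in water or 0.5% carboxymethylcellulose. Scored at 0.25, 2.5 and 5.0 h for holding one hind limb on a 2 cm rubber bung and staying on a vertical grid. EDmin is the dose below which no catalepsy occurred at any time.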
# [2] = test system: Mus musculus; assay: Effective dose required to produce hypothermia in mouse when administered peroral; assay type: functional
# Summary of the method: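 Rectal temperature recorded in groups of three CFW mice (21–23 g) at 0.25, 2.5 and 5.0 h after oral compound (water or 0.5% carboxymethylcellulose). Changes in group mean temperature from the initial mean were summed over the three times. Hypothermia was taken as a summed mean fall >4 °C.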
# [3] = test system: Rattus norvegicus; assay: Effective dose against muscular incoordination in rats determined by rotarod test when administered peroral; assay type: functional
# Summary of the method: (§1)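 Male Olac Wistar rats (140–150 g), fed and watered ad libitum, in groups of five, dosed orally (water solution or 0.5% carboxymethylcellulose suspension). Tested at 1 and 2 h on a horizontal rod rotating at 2 rpm, 32 mm diameter, with a 30 s cutoff.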
# [4] = organism: Rattus norvegicus; assay: Inhibition of conditioned avoidance response in rats, peroral dose; assay type: functional
# [5] = molecular target: T1, D(2) dopamine receptor (Bos taurus, UniProt P20288); assay: Inhibitory activity against dopamine receptor D2 in calf caudate tissue using [3H]spiperone
# [6] = molecular target: Muscarinic acetylcholine receptor; assay: Inhibitory activity against muscarinic cholinergic receptors in male olac rat brain, using [3H]QNB as the radioligand
# [7] = test system: Rattus norvegicus; assay: Effective dose against muscular incoordination in rats determined by rotarod test when administered perorally; assay type: functional; summary of the method: as §1
# [8] = molecular target: Muscarinic acetylcholine receptor; assay: Inhibitory activity against Muscarinic acetylcholine receptor in male olac rat brain, using [3H]-QNB as the radioligand
# [9] = molecular target: T1, D(2) dopamine receptor; assay: Inhibitory activity against Dopamine receptor D2 in calf caudate tissue, using [3H]spiperone as the radioligand
# [10] = molecular target: T1, D(2) dopamine receptor; assay: Inhibitory activity Dopamine receptor D2 in calf caudate tissue, using [3H]spiperone as the radioligand
# [11] = test system: Rattus norvegicus; assay: Effective dose against muscular in coordination in rats determined by rotarod test when administered peroral; assay type: functional
# Summary of the method: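 Male Olac Wistar rats (140–150 g), fed and watered ad libitum, groups of five; compound in distilled water or 0.5% carboxymethylcellulose given orally. Tested at 1 and 2 h on horizontal rod rotating at 2 rpm (32 mm diameter), time on rod recorded up to 30 s.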
# T1 sequence (P20288 whole entry): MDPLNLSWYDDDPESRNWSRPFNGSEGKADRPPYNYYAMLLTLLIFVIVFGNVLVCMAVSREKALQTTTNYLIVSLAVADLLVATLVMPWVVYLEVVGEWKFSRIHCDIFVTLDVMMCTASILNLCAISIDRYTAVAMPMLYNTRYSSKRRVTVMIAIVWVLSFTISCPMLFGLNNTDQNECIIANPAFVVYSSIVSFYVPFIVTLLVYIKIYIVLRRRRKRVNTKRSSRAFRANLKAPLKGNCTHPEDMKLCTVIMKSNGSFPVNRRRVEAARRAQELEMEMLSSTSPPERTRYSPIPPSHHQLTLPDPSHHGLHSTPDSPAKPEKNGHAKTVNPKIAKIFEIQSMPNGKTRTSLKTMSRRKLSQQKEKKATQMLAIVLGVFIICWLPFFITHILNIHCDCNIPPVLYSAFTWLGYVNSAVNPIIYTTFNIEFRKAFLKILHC
SMILES,IC50 [5] [nM],IC50 [6] [nM],IC50 [8] [nM],IC50 [9] [nM],IC50 [10] [nM],EDmin [1] [mg/kg],EDmin [2] [mg/kg],EDmin [3] [mg/kg],EDmin [4] [mg/kg],EDmin [7] [mg/kg],EDmin [11] [mg/kg]
CN1CCN(C2=Nc3cc(F)ccc3Nc3nn(C)nc32)CC1,,,> 1000,840,,25,12.5,,5,20,
Cc1nc2c(n1C)C(N1CCN(C)CC1)=Nc1cc(F)ccc1N2,> 10000,> 1000,,,,>200,50,>50,>50,,
CN1CCN(C2=Nc3ccccc3Nc3c2nnn3C)CC1,,,,> 10000,,,,,>50,,
CN1CCN(C2=Nc3cc(Br)ccc3Nc3nn(C)nc32)CC1,,,4000,,300,12.5,12.5,5,5,,
CCn1cnc2c1Nc1ccc(F)cc1N=C2N1CCN(C)CC1,> 10000,61000,,,,>200,>200,>50,>50,,
CN1CCN(C2=Nc3ccccc3Nc3ncccc32)CC1,,,,> 10000,,,100,,,,
CN1CCN(C2=Nc3ccccc3Nc3nn(C)nc32)CC1,1420,> 1000,,,,25,25,,5,>50,
CN1CCN(C2=Nc3cc(Cl)ccc3Nc3nn(C)nc32)CC1,,,2600,210,,12.5,6,>10,4,,
CN1CCN(C2=Nc3cc(Cl)ccc3Nc3ccccc32)CC1 [CLOZAPINE],,,,,,100,50,,30,,40
Cc1cc2c(s1)Nc1ccc(F)cc1N=C2N1CCN(C)CC1 [FLUMEZAPINE],,80,,,,6.25,1.6,10,5,,

# Now from value to compound, other results behind:
IC50 [5] [nM],IC50 [6] [nM],IC50 [8] [nM],IC50 [9] [nM],IC50 [10] [nM],SMILES,EDmin [1] [mg/kg],EDmin [2] [mg/kg],EDmin [3] [mg/kg],EDmin [4] [mg/kg],EDmin [7] [mg/kg],EDmin [11] [mg/kg]
> 10000,> 100000,,,,CN1CCN(C2=Nc3cc(F)ccc3Nc3c2ncn3C2CCCCC2)CC1,>400,200,>50,>50,,
,,> 1000,2300,,CN1CCN(C2=Nc3cc(Cl)c(Cl)cc3Nc3nn(C)nc32)CC1,100,50,>50,>20,,
180,> 1000,,,,CCn1nc2c(n1)C(N1CCN(C)CC1)=Nc1cc(F)ccc1N2,12.5,12.5,10,5,,
,,> 1000,1100,,CN1CCN(C2=Nc3cc(C(F)(F)F)ccc3Nc3nn(C)nc32)CC1,50,50,25,>25,,
> 100000,122000,,,,CN1CCN(C2=Nc3cc(F)ccc3Nc3c2ncn3C)CC1,>400,>400,>50,>50,,
,,,9200,,CN1CCN(C2=Nc3cc(Cl)c(Cl)cc3Nc3ncccc32)CC1,50,100,,,,
> 10000,> 1000,,,,CN1CCN(C2=Nc3cc(F)ccc3Nc3ncn(C)c32)CC1,100,25,40,>20,,
67,2400,,,,CCn1nc2c(n1)C(N1CCN(C)CC1)=Nc1cc(Cl)ccc1N2,12.5,12.5,>5,5,,
